From paper PMC12062833 (RSC Medicinal Chemistry, 2025)
Values after ≈ are worked out from the molar mass of the structure shown.

Tests used:
[1] = test system: Klebsiella pneumoniae (ATCC 27736); test: Antibacterial MIC, macrodilution method, K. pneumoniae; assay type: cell-based; details: ATCC27736, read-out: MIC K. pneumoniae
Procedure, shortened: (§1)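 CLSI M07-A9 tube macrodilution. Strains were grown overnight on nutrient agar at 37 °C, and colonies were suspended in Mueller-Hinton broth. Inoculum was 1 × 10^6 per mL (5 × 10^5 per mL in test). DMSO stock was 5120 μg/mL. Final concentrations were 256 to […] in 2 mL. Tubes were incubated at 37 °C for 16–20 h. Controls were inoculum with and without 1% DMSO, and broth alone.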

[2] = test system: Capan-1 pancreatic adenocarcinoma cells; test: Antiproliferative assay; assay type: cell-based; details: Homo sapiens, CAPAN-1, 72 h, read-out: IC50 Capan-1
Procedure, shortened: (§2)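 Adherent lines were seeded at 500 (Capan-1), 1000 (LN-229, HCT-116) or 1500 (NCI-H460) cells/well and dosed after overnight incubation. Suspension lines were seeded at 2500 (HL-60, K-562, Z-138) or 5500 (DND-41) cells/well directly onto compound. Seven 5-fold concentrations ran from 100 to 0.006 μM for 72 h. Viability was read as MTS absorbance at 490 nm after 3 h, and IC50 was derived from OD values. Two independent experiments.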

[3] = test system: Pseudomonas aeruginosa (ATCC 9027); test: Antibacterial MIC, macrodilution method, P. aeruginosa; assay type: cell-based; details: ATCC9027, read-out: MIC P. aeruginosa
Procedure, shortened: as §1

[4] = test system: LN-229 glioblastoma cells; test: Antiproliferative assay; assay type: cell-based; details: Homo sapiens, LN-229, 72 h, read-out: IC50 LN-229
Procedure, shortened: as §2

[5] = test system: Escherichia coli (ATCC 25922); test: Antibacterial MIC, macrodilution method, E. coli; assay type: cell-based; details: ATCC25922, read-out: MIC E. coli
Procedure, shortened: as §1

[6] = test system: NCI-H460 non-small cell lung cancer cells; test: Antiproliferative assay; assay type: cell-based; details: Homo sapiens, NCI-H460, 72 h, read-out: IC50 NCI-H460
Procedure, shortened: as §2

[7] = test system: K-562 chronic myeloid leukemia cells; test: Antiproliferative assay; assay type: cell-based; details: Homo sapiens, K562, 72 h, read-out: IC50 K-562
Procedure, shortened: as §2

[8] = test system: HCT-116 colon carcinoma cells; test: Antiproliferative assay; assay type: cell-based; details: Homo sapiens, HCT-116, 72 h, read-out: IC50 HCT-116
Procedure, shortened: as §2

[9] = test system: Staphylococcus aureus (ATCC 25923); test: Antibacterial MIC, macrodilution method, S. aureus; assay type: cell-based; details: ATCC25923, read-out: MIC S. aureus
Procedure, shortened: as §1

[10] = test system: HL-60 acute myeloid leukemia cells; test: Antiproliferative assay; assay type: cell-based; details: Homo sapiens, HL-60, 72 h, read-out: IC50 HL-60
Procedure, shortened: as §2

[11] = test system: eight human tumor cell lines; test: Antiproliferative assay, span over the panel of tumor cell lines; assay type: cell-based; details: 72 h, read-out: IC50 range across tested tumor cell lines
Procedure, shortened: as §2

[12] = test system: salmon sperm DNA; test: Fluorescent intercalator displacement; assay type: binding; details: tested at 250, 100 and 40 μM; result in words
Procedure, shortened: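 Competitive fluorescence-polarization displacement. Acridine orange (50 nM) and salmon sperm DNA (6 μg/mL) were mixed with test compound at 250, 100 or 40 μM in HEN buffer (10 mM HEPES pH 7.5, 1 mM EDTA, 100 mM NaCl). Mixtures stood 20 min in the dark. mP was normalized to the DMSO control, with mitoxantrone (10 μM) as positive control.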

Row | Structure (SMILES) | MIC [1] [µg/mL] | IC50 [2] [µM] | MIC [3] [µg/mL] | IC50 [4] [µM] | MIC [5] [µg/mL] | IC50 [6] [µM] | IC50 [7] [µM] | IC50 [8] [µM] | MIC [9] [µg/mL] | IC50 [10] [µM] | IC50 [11] [µM] | DNA intercalation (acridine orange displacement, fluorescence polarization) [12]
1 | Fc1cc(-c2nc3ccccc3[nH]2)ccc1OCc1cn(CCN2CCOCC2)nn1 [Compound 31, 4-(2-(4-((4-(1H-Benzo[d]imidazol-2-yl)-2-fluorophenoxy)methyl)-1H-1,2,3-triazol-1-yl)ethyl)morpholine] | > 256 | 40.6 ± 2.5 | > 256 | > 100 | > 256 | > 100 | 73 ± 3 | > 100 | > 256 | 66.1 ± 4 |  | 
2 | O=C(O)c1cn(C2CC2)c2cc(N3CCNCC3)c(F)cc2c1=O [CIP, ciprofloxacin, reference compound] | > 256 |  | 0.5 (≈ 1.51 µM) |  | < 0.125 |  |  |  | 0.5 (≈ 1.51 µM) |  |  | 
3 | Fc1ccc2nc(-c3ccc(OCCN4CCOCC4)cc3)[nH]c2c1 [Compound 19, 4-(2-(4-(6-Fluoro-1H-benzo[d]imidazol-2-yl)phenoxy)ethyl)morpholine] |  | ≥ 69.1 |  | > 100 |  | > 100 | > 100 | > 100 |  | > 100 | 37.3 to 79.8 | 
4 | O=C(COc1ccc(-c2nc3ccc(F)cc3[nH]2)cc1F)N1CCOCC1 [Compound 27, 2-(2-Fluoro-4-(6-fluoro-1H-benzo[d]imidazol-2-yl)phenoxy)-1-morpholinoethan-1-one] | > 256 | > 100 | > 256 | > 100 | > 256 | > 100 | > 100 | > 100 | > 256 | > 100 |  | exhibit clear intercalating properties
5 | O=C(COc1ccc(-c2nc3ccc(F)cc3[nH]2)cc1)N1CCOCC1 [Compound 20, 2-(4-(6-Fluoro-1H-benzo[d]imidazol-2-yl)phenoxy)-1-morpholinoethan-1-one] |  | > 100 |  | > 100 |  | > 100 | > 100 | > 100 |  | > 100 |  | 
6 | Fc1ccc2nc(-c3ccc(OCc4cn(CCN5CCOCC5)nn4)c(F)c3)[nH]c2c1 [Compound 33, 4-(2-(4-((2-Fluoro-4-(6-fluoro-1H-benzo[d]imidazol-2-yl)phenoxy)methyl)-1H-1,2,3-triazol-1-yl)ethyl)morpholine] | > 256 | 47 ± 4.3 | > 256 | > 100 | > 256 | > 100 | 29.6 ± 1.9 | > 100 | > 256 | 65.1 ± 2.8 |  | 
7 | c1ccc2[nH]c(-c3ccc(OCCN4CCOCC4)cc3)nc2c1 [Compound 13, 4-(2-(4-(1H-Benzo[d]imidazol-2-yl)phenoxy)ethyl)morpholine] | > 256 | 42.1 ± 3.7 | > 256 | > 100 | > 256 | > 100 | 79.8 ± 1.3 | > 100 | > 256 | 54.2 ± 4.1 | 37.3 to 79.8 | 
8 | Clc1ccc2nc(-c3ccc(OCc4cn(CCN5CCOCC5)nn4)cc3)[nH]c2c1 [Compound 29, 4-(2-(4-((4-(6-Chloro-1H-benzo[d]imidazol-2-yl)phenoxy)methyl)-1H-1,2,3-triazol-1-yl)ethyl)morpholine] | > 256 | > 100 | > 256 | > 100 | > 256 | > 100 | > 100 | > 100 | > 256 | ≥ 98.1 |  | 
9 | CCN(CC)CCOc1ccc(-c2nc3ccccc3[nH]2)cc1 [Compound 12, 2-(4-(1H-Benzo[d]imidazol-2-yl)phenoxy)-N,N-diethylethan-1-amine] | > 256 | 47.7 ± 3.2 | > 256 | ≥ 65.1 | > 256 | 52.4 ± 1.3 | 38.2 ± 4.5 | > 100 | > 256 | 46.4 ± 1.3 |  | 
10 | Fc1cc(-c2nc3ccccc3[nH]2)ccc1OCCN1CCOCC1 [Compound 21, 4-(2-(4-(1H-Benzo[d]imidazol-2-yl)-2-fluorophenoxy)ethyl)morpholine] |  | > 100 |  | > 100 |  | > 100 | > 100 | > 100 |  | > 100 |  | 
11 | c1ccc2[nH]c(-c3ccc(OCc4cn(CCN5CCOCC5)nn4)cc3)nc2c1 [Compound 28, 4-(2-(4-((4-(1H-Benzo[d]imidazol-2-yl)phenoxy)methyl)-1H-1,2,3-triazol-1-yl)ethyl)morpholine] | > 256 | 47.2 ± 0.4 | > 256 | > 100 | 256 (≈ 633 µM) | > 100 | ≥ 88 | > 100 | > 256 | ≥ 70 |  | 
12 | O=C(COc1ccc(-c2nc3ccccc3[nH]2)cc1)N1CCOCC1 [Compound 14, 2-(4-(1H-Benzo[d]imidazol-2-yl)phenoxy)-1-morpholinoethan-1-one] | > 256 | > 100 | > 256 | > 100 | > 256 | > 100 | > 100 | > 100 | > 256 | > 100 |  | 
13 | CC(C)(O/N=C(\C(=O)N[C@@H]1C(=O)N2C(C(=O)[O-])=C(C[n+]3ccccc3)CS[C@H]12)c1csc(N)n1)C(=O)O [CAZ, ceftazidime, reference compound] | 256 (≈ 468 µM) |  | 2 (≈ 3.66 µM) |  | 0.5 (≈ 0.915 µM) |  |  |  | 64 (≈ 117 µM) |  |  | 
14 | CCN(CC)CCOc1ccc(-c2nc3ccc(Cl)cc3[nH]2)cc1 [Compound 15, 2-(4-(6-Chloro-1H-benzo[d]imidazol-2-yl)phenoxy)-N,N-diethylethan-1-amine] | > 256 | 25.1 ± 3.7 | > 256 | 44 ± 0.8 | 256 (≈ 744 µM) | 41.3 ± 3.7 | 8.7 ± 1.1 | 47.2 ± 1.8 | > 256 | 29.2 ± 2.2 |  | 
15 | COc1cc([C@@H]2c3cc4c(cc3[C@@H](O[C@@H]3O[C@@H]5CO[C@@H](C)O[C@H]5[C@H](O)[C@H]3O)[C@H]3COC(=O)[C@H]23)OCO4)cc(OC)c1O [Etoposide, reference compound] |  | 3.4 ± 0.9 |  | 0.03 |  | 6.1 ± 1.1 | 4 ± 1.3 | 3.7 ± 0.3 |  | 0.8 ± 0.2 |  | 
16 | O=C(COc1ccc(-c2nc3ccccc3[nH]2)cc1F)N1CCOCC1 [Compound 22, 2-(4-(1H-Benzo[d]imidazol-2-yl)-2-fluorophenoxy)-1-morpholinoethan-1-one] |  | > 100 |  | > 100 |  | > 100 | > 100 | > 100 |  | > 100 |  | exhibit clear intercalating properties
17 | Fc1cc(-c2nc3ccc(Cl)cc3[nH]2)ccc1OCc1cn(CCN2CCOCC2)nn1 [Compound 32, 4-(2-(4-((4-(6-Chloro-1H-benzo[d]imidazol-2-yl)-2-fluorophenoxy)methyl)-1H-1,2,3-triazol-1-yl)ethyl)morpholine] | > 256 | 54.9 ± 5.1 | > 256 | > 100 | > 256 | > 100 | > 100 | > 100 | > 256 | > 100 |  | 
18 | Fc1ccc2nc(-c3ccc(OCc4cn(CCN5CCOCC5)nn4)cc3)[nH]c2c1 [Compound 30, 4-(2-(4-((4-(6-Fluoro-1H-benzo[d]imidazol-2-yl)phenoxy)methyl)-1H-1,2,3-triazol-1-yl)ethyl)morpholine] | > 256 | 58.8 ± 1.9 | > 256 | > 100 | > 256 | 46.9 ± 4.4 | > 100 | > 100 | > 256 | ≥ 60.6 |  | 
19 | CCN(CC)CCOc1ccc(-c2nc3ccc(F)cc3[nH]2)cc1 [Compound 18, N,N-Diethyl-2-(4-(6-fluoro-1H-benzo[d]imidazol-2-yl)phenoxy)ethan-1-amine] |  | 39.1 ± 2.1 |  | 44.1 ± 5.3 |  | 37.2 ± 4.3 | 27.6 ± 3.3 | 61.1 ± 0.7 |  | 51.9 ± 5.9 |  | 
